Bounds are passed on as bounds.

The target of experiment [1] is T1, Monoglyceride lipase (Homo sapiens, UniProt Q99685).
T1 sequence (Q99685 whole entry): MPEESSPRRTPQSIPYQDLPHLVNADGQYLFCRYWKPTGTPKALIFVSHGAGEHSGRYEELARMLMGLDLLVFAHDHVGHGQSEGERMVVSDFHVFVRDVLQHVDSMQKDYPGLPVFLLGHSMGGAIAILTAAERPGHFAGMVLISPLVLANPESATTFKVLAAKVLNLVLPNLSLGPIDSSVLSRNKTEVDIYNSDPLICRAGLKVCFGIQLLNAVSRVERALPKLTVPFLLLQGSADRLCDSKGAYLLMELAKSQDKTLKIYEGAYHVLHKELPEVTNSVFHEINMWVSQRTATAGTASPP
As to the kind of experiment: Inhibition of human recombinant MAGL expressed in HEK293 cells using 2-AG as substrate. Format: cell-based. The method in brief: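 Lysates of HEK293 cells transiently overexpressing human recombinant MAGL, 2.5 ug protein per incubation. 2-AG substrate at 50 uM.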

Experiment [2] concerns the target T2, Fatty-acid amide hydrolase 1 (Homo sapiens) (UniProt O00519).
T2 sequence (whole entry): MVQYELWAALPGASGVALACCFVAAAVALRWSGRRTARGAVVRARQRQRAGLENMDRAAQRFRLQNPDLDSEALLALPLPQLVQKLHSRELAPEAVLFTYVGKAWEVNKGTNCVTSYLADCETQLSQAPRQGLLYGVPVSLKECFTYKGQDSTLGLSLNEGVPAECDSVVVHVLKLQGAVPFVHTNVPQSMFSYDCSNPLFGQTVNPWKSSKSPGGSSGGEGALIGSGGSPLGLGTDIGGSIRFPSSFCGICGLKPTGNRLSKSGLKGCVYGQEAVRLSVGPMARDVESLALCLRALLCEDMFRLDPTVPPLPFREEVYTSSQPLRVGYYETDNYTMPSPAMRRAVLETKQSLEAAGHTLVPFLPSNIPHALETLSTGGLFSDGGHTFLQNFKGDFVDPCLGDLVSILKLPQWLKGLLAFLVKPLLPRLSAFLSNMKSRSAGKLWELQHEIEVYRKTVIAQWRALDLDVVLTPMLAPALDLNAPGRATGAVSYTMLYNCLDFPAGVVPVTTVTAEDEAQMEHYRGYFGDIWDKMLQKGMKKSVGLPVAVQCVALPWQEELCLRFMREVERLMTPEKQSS
Kind of experiment: Inhibition of human recombinant FAAH expressed in COS7 cells using anandamide as substrate assessed as remaining activity at 10 uM. Format: cell-based. The conditions noted are these: COS-7. In a few lines:
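Membranes of COS-7 cells transiently overexpressing human FAAH, 1 ug protein per incubation, with 20 uM anandamide substrate including 10 nM 3H-anandamide tracer. Test compound at 10 uM. Remaining activity expressed as % of control, given as range, n = 2.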

The target in experiment [3] is T3, Fatty-acid amide hydrolase 1 (Homo sapiens, UniProt O00519).
T3 sequence (O00519 whole entry): T2 sequence (whole entry)
As to the kind of experiment: Inhibition of human recombinant FAAH expressed in COS7 cells using anandamide as substrate. Format: cell-based, COS-7. The method in brief: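 Membranes of COS-7 cells transiently overexpressing human recombinant FAAH, 1 ug protein per incubation. Anandamide substrate at 20 uM, including 10 nM 3H-anandamide tracer (specific activity 60 […]/mmol).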

Experiment [4] addresses T4, Monoglyceride lipase (Homo sapiens) (UniProt Q99685).
T4 sequence (whole entry): T1 sequence (Q99685 whole entry)
As to the kind of experiment: Inhibition of human recombinant MAGL expressed in HEK293 cells using 2-AG as substrate assessed as remaining activity at 10 uM. In a few lines: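 Lysates of HEK293 cells transiently overexpressing human MAGL, 2.5 ug protein per incubation, with 50 uM 2-AG substrate. Test compound at 10 uM. Remaining activity expressed as % of control, given as range, n = 2.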

For experiment [5], the species on record is Homo sapiens. Kind of experiment: Selectivity ratio of IC50 for human recombinant FAAH to IC50 for human recombinant MAGL.

On to `O=C(Oc1ccc([N+](=O)[O-])cc1)N1CCN(C(c2ccc(F)cc2)c2ccc(F)cc2)CC1`, for which, in experiment [1] (read-out: IC50), the IC50 stood at 347 nM. The Activity in experiment [2] came to 85%.

Take `O=C(N1CCN(c2ccccc2)CC1)n1nnc2cccnc21`: the IC50 was 275 nM in experiment [1] (read-out: IC50), 11 nM in experiment [3] (read-out: IC50) and 11.2 nM in experiment [3] (read-out: pIC50 (converted)).

`O=C(Oc1ccc([N+](=O)[O-])cc1)N1CCN(Cc2ccc(Oc3ccccc3)cc2)CC1`: the IC50 in experiment [1] (read-out: IC50) is 1100 nM. Besides, the Activity in experiment [2] amounted to 43%.

Consider `O=C(Nc1ccccc1)N1CCN(C(c2ccccc2)c2ccccc2)CC1`, for which the Activity was 62% in experiment [4] and 88% in experiment [2].

Consider `O=C(Oc1ccc([N+](=O)[O-])cc1)N1CCN(C(c2ccccc2)c2ccccc2)CC1`, for which, in experiment [1] (read-out: IC50), the IC50 was determined as 257 nM. In addition, the Activity in experiment [2] was determined as 86%.

On to `O=C(OC(C(F)(F)F)C(F)(F)F)N1CCN(Cc2cccc(Oc3ccccc3)c2)CC1`, for which the IC50 in experiment [1] (read-out: IC50) amounted to 74 nM. For the same molecule, in experiment [2], the Activity came out at 76%.

Consider `CCOC(=O)N1CCN(C(=O)n2cncn2)CC1`, for which the figures for the IC50 in experiment [1] (read-out: IC50), in experiment [3] (read-out: IC50) and in experiment [3] (read-out: pIC50 (converted)) were 1660 nM, 141 nM and 141 nM, respectively.

As for `O=C(N1CCC(C(O)(c2ccc3c(c2)OCO3)c2ccc3c(c2)OCO3)CC1)n1cncn1`, the IC50 is 0.692 nM in experiment [1] (read-out: pIC50 (converted)), 1620 nM in experiment [3] (read-out: IC50) and 1620 nM in experiment [3] (read-out: pIC50 (converted)). The Ratio IC50 in experiment [5] turned out to be 2320.

Take `O=C(N1CCN(C(c2ccccc2)c2ccccc2)CC1)n1cnc(-c2ccccc2)c1`: the Activity in experiment [4] worked out at 93%; in experiment [2] it was 62%.

Regarding `O=C(Nc1ccc([N+](=O)[O-])cc1)N1CCN(Cc2cccc(Oc3ccccc3)c2)CC1`, the Activity worked out at 102% in experiment [4] and 98% in experiment [2].

Consider `O=C(Nc1cccnc1)N1CCN(C(c2ccccc2)c2ccccc2)CC1`, for which the Activity in experiment [4] worked out at 101%; in experiment [2], 87%.

With `O=C(Nc1ccccn1)N1CCN(C(c2ccccc2)c2ccccc2)CC1`, the Activity in experiment [4] was found to be 94%; in experiment [2], 87%.

`O=C(OCc1ccccc1)N1CCC(C(O)(c2ccc3c(c2)OCO3)c2ccc3c(c2)OCO3)CC1`: the Activity in experiment [4] and in experiment [2] was 92% each time.

As to `CCCCc1ccc(NC(=O)N2CCN(C(c3ccccc3)c3ccccc3)CC2)cc1`, the figures for the Activity in experiment [4] and in experiment [2] were 92% and 84%, respectively.

On to `O=C(Oc1ccc([N+](=O)[O-])cc1)N1CCC(=C(c2ccc3c(c2)OCO3)c2ccc3c(c2)OCO3)CC1`, for which the values for the Activity in experiment [4] and in experiment [2] were 85% and 89%, respectively.

For `O=C(N1CCN(Cc2cccc(Oc3ccccc3)c2)CC1)n1ccnc1`, the IC50 is 2840 nM in experiment [1] (read-out: IC50), 15 nM in experiment [3] (read-out: IC50) and 15.5 nM in experiment [3] (read-out: pIC50 (converted)).

As to `O=C(OCC(Cl)(Cl)Cl)N1CCC(C(O)(c2ccc3c(c2)OCO3)c2ccc3c(c2)OCO3)CC1`, the results for the Activity in experiment [4] and in experiment [2] were 89% and 90%, respectively.

Regarding `O=C(Nc1ccccc1)N1CCN(Cc2cccc(Oc3ccccc3)c2)CC1`, the Activity in experiment [4] turned out to be 98%. The IC50 in experiment [3] (read-out: IC50) and in experiment [3] (read-out: pIC50 (converted)) was 3020 nM throughout.

`O=C(Oc1ccc([N+](=O)[O-])cc1)N1CCC(C(c2ccc3c(c2)OCO3)c2ccc3c(c2)OCO3)CC1`: the IC50 in experiment [1] (read-out: IC50) turned out to be 42 nM. Further, in experiment [2], the Activity was determined as 88%.

As for `O=C(N1CCN(Cc2ccc(Oc3ccccc3)cc2)CC1)n1ccnc1`, the IC50 in experiment [1] (read-out: IC50) is 660 nM; in experiment [3] (read-out: IC50), 3.4 nM; in experiment [3] (read-out: pIC50 (converted)), 17.4 nM.

In the case of `O=C(N1CCN(C(c2ccccc2)c2ccccc2)CC1)n1nnc2cccnc21`, the IC50 in experiment [1] (read-out: IC50) was 1.7 nM; in experiment [3] (read-out: IC50) it was 971 nM; in experiment [3] (read-out: pIC50 (converted)), 977 nM.

As to `O=C(N1CCN(C(c2ccccc2)c2ccccc2)CC1)n1cncn1`, the IC50 was 1.3 nM in experiment [1] (read-out: IC50), 452 nM in experiment [3] (read-out: IC50) and 447 nM in experiment [3] (read-out: pIC50 (converted)).

On to `O=C(N1CCC(C(c2ccc3c(c2)OCO3)c2ccc3c(c2)OCO3)CC1)n1cncn1`, for which the IC50 in experiment [1] (read-out: IC50) was 0.4 nM; in experiment [3] (read-out: IC50) it was 4800 nM; in experiment [3] (read-out: pIC50 (converted)), 4790 nM. Also, in experiment [5], the Ratio IC50 was over 13000.

For `O=C(N1CCN(Cc2cccc(Oc3ccccc3)c2)CC1)n1nnc2cccnc21`, the IC50 in experiment [1] (read-out: IC50) is 5.5 nM; in experiment [3] (read-out: IC50) it was 23 nM; in experiment [3] (read-out: pIC50 (converted)), 22.9 nM. For the same molecule, the Ratio IC50 in experiment [5] worked out at 4.

On to `O=C(N1CCN(C(c2ccc(F)cc2)c2ccc(F)cc2)CC1)n1cncn1`, for which the IC50 in experiment [1] (read-out: IC50) is 0.9 nM; in experiment [3] (read-out: IC50) it was 282 nM; in experiment [3] (read-out: pIC50 (converted)), 282 nM.

As for `O=C(N1CCN(Cc2ccc(Oc3ccccc3)cc2)CC1)n1nnc2ccccc21`, the IC50 was 70 nM in experiment [1] (read-out: IC50), 708 nM in experiment [3] (read-out: IC50) and 708 nM in experiment [3] (read-out: pIC50 (converted)).

Turning to `CCOC(=O)N1CCN(C(=O)n2nnc3cccnc32)CC1`, the IC50 in experiment [1] (read-out: IC50) is 1910 nM; in experiment [3] (read-out: IC50), 231 nM; in experiment [3] (read-out: pIC50 (converted)), 229 nM.

In the case of `COc1ccc(NC(=O)N2CCN(Cc3cccc(Oc4ccccc4)c3)CC2)cc1`, the Activity in experiment [4] is 78%; in experiment [2], 56%.

`O=C(N1CCN(c2ccccc2)CC1)n1cncn1`: the results for the IC50 in experiment [1] (read-out: IC50), in experiment [3] (read-out: IC50) and in experiment [3] (read-out: pIC50 (converted)) were 132 nM, 6 nM and 6.03 nM, respectively.

As for `COc1ccc(NC(=O)N2CCN(C(c3ccccc3)c3ccccc3)CC2)cc1`, the Activity in experiment [4] was found to be 86%; in experiment [2] it was 89%.

Regarding `O=C(Nc1ccc(C(F)(F)F)cc1)N1CCN(C(c2ccccc2)c2ccccc2)CC1`, the Activity in experiment [4] worked out at 96%; in experiment [2], 86%.

Consider `O=C(N1CCN(Cc2cccc(Oc3ccccc3)c2)CC1)n1nnc2ccccc21`, for which the IC50 in experiment [1] (read-out: IC50) is 7.8 nM; in experiment [3] (read-out: IC50), 89 nM; in experiment [3] (read-out: pIC50 (converted)), 89.1 nM. In addition, in experiment [5], the Ratio IC50 was 10.

Take `O=C(Nc1ccc([N+](=O)[O-])cc1)N1CCN(C(c2ccccc2)c2ccccc2)CC1`: the Activity is 58% in experiment [4] and 84% in experiment [2].

Regarding `O=C(N1CCN(Cc2cccc(Oc3ccccc3)c2)CC1)n1cncn1`, the figures for the IC50 in experiment [1] (read-out: IC50), in experiment [3] (read-out: IC50) and in experiment [3] (read-out: pIC50 (converted)) were 0.6 nM, 2.7 nM and 2.69 nM, respectively. Also, in experiment [5], the Ratio IC50 is 4.5.

Turning to `O=C(N1CCN(C(c2ccccc2)c2ccccc2)CC1)n1ccnc1`, the Activity in experiment [4] was 51%. The IC50 is 2300 nM in experiment [3] (read-out: IC50) and 2290 nM in experiment [3] (read-out: pIC50 (converted)).

The values above are taken from ChEMBL document CHEMBL3352117, “Piperazine and piperidine carboxamides and carbamates as inhibitors of fatty acid amide hydrolase (FAAH) and monoacylglycerol lipase (MAGL)” (Bioorg Med Chem, 2014).
